Test results published in ChEMBL document CHEMBL1687924, “Antiviral activity of seed extract from Citrus bergamia towards human retroviruses” (Bioorg Med Chem, 2011).
≈ marks a conversion by molar mass, not a printed value. Calls of active or inactive are those of the source. The calls are words filed in the database; no cut-off is given here.

Assays:
[1] = system: Human immunodeficiency virus 1; assay: Antiviral activity against HIV1 infected in human PBMC assessed as inhibition of gag gene expression at 0.27 ug/ml after 5 days post infection by quantitative real time RT-PCR; assay type: functional; conditions: Human immunodeficiency virus 1, 120 h
[2] = Inhibition of Human T-cell leukemia/lymphoma virus type 1 reverse transcriptase activity infected in human MT2 cells assessed as level of p19 antigen; assay type: cell-based, Human T-cell leukemia virus type I; conditions: Primate T-lymphotropic virus 1, MT2
[3] = Cytotoxicity against PHA-stimutated human PBMC after 24 hrs by MTS assay; assay type: cell-based; conditions: PHA-stimulated PBMC
[4] = Cytotoxicity against human MOLT3 cells after 24 hrs by MTS assay; assay type: cell-based, MOLT-3
Method in brief: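 MOLT-3 cells (1 × 10^4) were exposed for 1 day in RPMI with 5% FBS to seven concentrations (1 ng/ml–1 mg/ml). MTS formazan formation was read at 490 nm after 1 h with reagent. Mean CC50 comes from three independent experiments.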

[5] = Ratio of zidovudine CC50 to compound CC50 for human MOLT3 cells; assay type: ADME, cell-based, MOLT-3
[6] = Ratio of nevirapine CC50 to compound CC50 for human MOLT3 cells; assay type: ADME, cell-based, MOLT-3
[7] = system: Human immunodeficiency virus 1; assay: Antiviral activity against HIV1 infected in human PBMC assessed as inhibition of gag gene expression after 5 days post infection by quantitative real time RT-PCR; assay type: functional, organism-based; conditions: Human immunodeficiency virus 1, 120 h
Method in brief: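 Donor PBMC (HIV-, HBV-, HCV-seronegative) stimulated overnight with PHA 2 µg/ml, then infected 2 h with clarified H9/HIV-1IIIB supernatant (20 ng/ml p24), then cultured with IL2 20 U/ml. Compounds added 4 h pre-infection and re-added daily at half concentration; vehicle ≤0.5% methanol. Harvest day 5; gag mRNA by SYBR RQ-PCR vs GUSB (2^-ΔΔCt); three experiments in triplicate; IC50.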

[8] = system: Human immunodeficiency virus 1; assay: Antiviral activity against HIV1 infected in human PBMC assessed as inhibition of gag gene expression at 10 ug/ml after 5 days post infection by quantitative real time RT-PCR; assay type: functional, organism-based
Method in brief: (§1)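 PBMC were stimulated overnight with 2 µg/ml PHA and infected for 2 h with clarified H9/HIV-1IIIB supernatant at 20 ng/ml p24. They were then cultured with IL-2 20 U/ml. Compound was added 4 h before infection and re-added daily at half concentration, with 0.5% methanol as vehicle control. At 5 days pi, gag mRNA was measured by SYBR Green RQ-PCR in triplicate, normalized to GUSB (2^-ΔΔCt).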

[9] = system: Human T-cell leukemia virus type I; assay: Antiviral activity against Human T-cell leukemia/lymphoma virus type 1 infected in human PBMC assessed as inhibition of tax/rex gene expression after 3 weeks post infection by quantitative real time RT-PCR; assay type: functional, organism-based; conditions: Primate T-lymphotropic virus 1, 504 h
Method in brief: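 PBMC infected with HTLV-1. Compounds were added at infection onset, then at half concentration on days 3, 7 and 10 pi; the vehicle was up to 0.5% methanol. Cells were harvested 3 weeks pi and debris removed on a density gradient. tax/rex mRNA was measured by SYBR RQ-PCR normalized to GUSB (2^-ΔΔCt). RQ-IC50 came from three experiments, each in triplicate.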

[10] = Ratio of Lamivudine CC50 to compound CC50 for human MOLT3 cells; assay type: ADME, cell-based, MOLT-3
[11] = system: Human T-cell leukemia virus type I; assay: Antiviral activity against Human T-cell leukemia/lymphoma virus type 1 infected in human PBMC assessed as inhibition of tax/rex gene expression at 10 ug/ml after 3 weeks post infection by quantitative real time RT-PCR; assay type: functional, organism-based
Method in brief: (§2)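 Compound was added to PBMC cultures at the onset of HTLV-1 infection and re-added at half concentration on days 3, 7 and 10 pi, with 0.5% methanol as vehicle control. Cells were harvested 3 weeks pi and debris removed on a density gradient. Tax/rex mRNA was quantified by SYBR Green RT-PCR (40 cycles, 95/60 °C) against GUSB using the comparative Ct method.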

[12] = target: Human immunodeficiency virus type 1 reverse transcriptase (Human immunodeficiency virus 1, UniProt Q72547); assay: Inhibition of HIV1 3B reverse transcriptase activity
Method in brief: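 Commercial purified HIV-1 RT replaced the virion lysate in the same cell-free reverse transcription/20-cycle amplification assay. RTIC50 came from band densitometry over three independent experiments, with no compound pre-activation.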

[13] = system: Human T-cell leukemia virus type I; assay: Antiviral activity against Human T-cell leukemia/lymphoma virus type 1 infected in human PBMC assessed as inhibition of tax/rex gene expression at 5 ug/ml after 3 weeks post infection by quantitative real time RT-PCR; assay type: functional, organism-based; method in brief: as §2
[14] = Ratio of CC50 for PHA-stimulated human PBMC to IC50 for HIV1 infected in human PBMC
[15] = system: Human T-cell leukemia virus type I; assay: Ratio of IC50 for nevirapine to compound IC50 for Human T-cell leukemia/lymphoma virus type 1 reverse transcriptase activity
[16] = system: Human immunodeficiency virus 1; assay: Antiviral activity against HIV1 infected in human PBMC assessed as inhibition of gag gene expression at 1 ug/ml after 5 days post infection by quantitative real time RT-PCR; assay type: functional, organism-based; method in brief: as §1
[17] = system: Human immunodeficiency virus 1; assay: Antiviral activity against HIV1 infected in human PBMC assessed as inhibition of gag gene expression at 0.23 ug/ml after 5 days post infection by conventional RT-PCR; conditions: Human immunodeficiency virus 1, 120 h
[18] = system: Human T-cell leukemia virus type I; assay: Antiviral activity against Human T-cell leukemia/lymphoma virus type 1 infected in human PBMC assessed as inhibition of tax/rex gene expression at 22.93 ug/ml after 3 weeks post infection by quantitative real time RT-PCR; assay type: functional; conditions: Primate T-lymphotropic virus 1, 504 h
[19] = system: Human T-cell leukemia virus type I; assay: Antiviral activity against Human T-cell leukemia/lymphoma virus type 1 infected in human PBMC assessed as inhibition of tax/rex gene expression at 0.27 ug/ml after 3 weeks post infection by quantitative real time RT-PCR; assay type: functional; conditions: Primate T-lymphotropic virus 1, 504 h

| SMILES | inhibition at 0.27 µg/mL [1] [%] | IC50 [2] [µg/mL] | CC50 at 24 h [3] [µg/mL] | CC50 at 24 h [4] [µg/mL] | selectivity ratio [5] | selectivity ratio [6] | IC50 [7] [µg/mL] | inhibition [8] | IC50 [9] [µg/mL] | selectivity ratio [10] | inhibition [11] | IC50 [12] [nM] | inhibition [13] | Ratio CC50/IC50 [14] | Ratio IC50 [15] | inhibition [16] | inhibition at 0.23 µg/mL [17] [%] | inhibition at 22.93 µg/mL [18] [%] | inhibition at 0.27 µg/mL [19] [%] |
| --- | --- | --- | --- | --- | --- | --- | --- | --- | --- | --- | --- | --- | --- | --- | --- | --- | --- | --- | --- |
| Cc1ccnc2c1NC(=O)c1cccnc1N2C1CC1 [NEVIRAPINE] | 100 | > 0.266 | 40.9 (≈ 154 µM) | 20.1 (≈ 75.3 µM) | – | – | – | – | – | – | – | – | – | – | – | – | – | – | – |
| CC(=O)O[C@H]1CC(=O)OC(C)(C)[C@@H]2CC(=O)[C@]3(C)[C@H](CC[C@@]4(C)[C@@H](c5ccoc5)OC(=O)[C@H]5O[C@]543)[C@@]12C [NOMILIN] | – | 0.0026 (≈ 0.00505 µM) | 692 (≈ 1340 µM) | 756 (≈ 1470 µM) | 230 | 40 | 13 (≈ 25.3 µM) | Active | 3.98 (≈ 7.73 µM) | 130 | Active | 6.65 | – | – | – | – | – | – | – |
| CC1(C)O[C@H]2CC(=O)OC[C@]23[C@H]2CC[C@@]4(C)[C@H](c5ccoc5)OC(=O)[C@H]5O[C@]54[C@]2(C)C(=O)C[C@@H]13 [LIMONIN] | – | 0.00031 (≈ 0.000659 µM) | 452 (≈ 960 µM) | 202 (≈ 428 µM) | 62 | 10 | 0.92 (≈ 1.96 µM) | – | 1.07 (≈ 2.27 µM) | 33 | – | 8.99 | Active | 450 | > 1000 | Active | – | – | – |
| Nc1ccn([C@@H]2CS[C@H](CO)O2)c(=O)n1 [LAMIVUDINE] | – | – | 53 (≈ 231 µM) | 5.94 (≈ 25.9 µM) | – | – | 0.19 (≈ 0.829 µM) | – | 14.2 (≈ 62.1 µM) | – | – | – | – | – | – | – | 100 | 100 | – |
| Cc1cn([C@H]2C[C@H](N=[N+]=[N-])[C@@H](CO)O2)c(=O)[nH]c1=O [ZIDOVUDINE] | 100 | – | 31.2 (≈ 117 µM) | 3.24 (≈ 12.1 µM) | – | – | – | – | 0.16 (≈ 0.599 µM) | – | – | – | – | – | – | – | – | – | 100 |
